Active and inactive are the calls of the source.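 The calls were made as follows, unless noted: active = inhibition above 20% together with a positive visual image hit; inconclusive = visual image hit but inhibition not above 20%; inactive = no visual image hit.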
Key:
[1] = inhibitors of TNFa-induced NFkB p65 translocation, primary screen, imaging, HUVEC, MLSMR starter and 10KST1 sets (AID 438); conditions: HUVEC TNFa-induced p65 nuclear translocation; cell count: measured here: nuclei count (cytotoxicity indicator), at 2.08 µM; inhibition: at 2 µM, stronger effect = higher value, 0% TNFa-plus-vehicle, 100% no-TNFa wells;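 also: compound added about 3h40 before a 20 min TNFalpha stimulation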;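 as to inhibition: signal is the nuclear over cytoplasmic p65 intensity ratio per well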
[2] = endothelial E-selectin expression blockers – imaging, HUVEC, immunofluorescence, MLSMR starter and 10KST1 sets, primary screen (AID 487;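 active = visually confirmed hit in the image check and inhibition above 20%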;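 as to inhibition: signal is fraction of cell area covered by stained E-selectin grains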;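 as to nuclei count: 100% = median nuclei count of all wells on the same plate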); conditions: HUVEC TNFalpha-induced E-selectin immunofluorescence imaging, at 2 µM; inhibition: stronger effect = higher value; nuclei count: measured here: cell number, toxicity
[3] = Primary imaging screen for DUSP6 inhibitors that restore phospho-Erk in transfected HeLa cells, chemical complementation (AID 609;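 active = compounds giving at least 50% inhibition in the cell-based MKP-3 phosphatase rescue imaging test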;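 as to inhibition: phospho-Erk level distribution per well compared with pooled transfected vehicle control wells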); conditions: HeLa MKP-3 transfected, phospho-Erk imaging KS statistic, at 10 µM, cells stimulated with TPA for 15 min
[4] = target: Dual specificity protein phosphatase 6 (Homo sapiens) (UniProt Q16828); assay: as above; conditions: HeLa MKP-3 transfected, phospho-Erk imaging KS statistic; at 10 µM; stronger effect = higher value; cells stimulated with TPA for 15 min
[5] = target: Voltage-gated potassium channel subunit beta-2 (Rattus norvegicus) (UniProt P62483); assay: inhibitors of rat Kvbeta2 reductase activity – biochemical, NADPH fluorescence, primary screen (AID 622;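 active = fluorescence slope higher than the sample average by over 3 SD, cut at about -0.22 in these data, passing the limit was not always enough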;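 also: slope of raw intensity against log time taken from 70 to 1610 s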); conditions: recombinant KvBeta, 4-cyanobenzaldehyde reduction, at 10 µM, stronger effect = higher value
[6] = target: Voltage-gated potassium channel subunit beta-2 (Rattus norvegicus) (UniProt P62483); assay: enhancers of rat Kvbeta2 NADPH turnover – biochemical, NADPH fluorescence, primary screen (AID 623;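 active = NADPH fluorescence slope more negative than the mean of all samples by about 3 SD, 99.7% confidence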;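 also: fluorescence intensity change per second fitted from 20 to 320 s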); conditions: Recombinant KvBeta, NADPH fluorescence decrease slope, 10 min; at 10 µM; stronger effect = lower value
[7] = target: Muscarinic acetylcholine receptor M4 (Homo sapiens) (UniProt P08173); assay: M4-linked GIRK flux change, two-sided – cell-based, HEK293 M4/GIRK, thallium flux, BTC-AM, M4 allosteric agonist project, primary screen (AID 625;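 active = fluorescence slope after compound addition differing from the mean of all tested samples at 99.7% confidence, mostly higher but some lower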;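 also: thallium influx through GIRK channels coupled to M4 in HEK293 cells with BTC-AM dye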); conditions: at 10 µM, actives lie on both sides
Summary of the method: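 assay system = HEK293 cells with M4 receptor and GIRK channels | medium = pH 7.3 thallium assay buffer | doses = 10 µM final, single point | timing = cells overnight at 37 °C, BTC-AM loading 1 h, reads 2 min total | signal = BTC-AM fluorescence, 1 Hz kinetic reads | read-out = post-addition slope, 15–24 s, of baseline-normalized fluorescence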

[8] = inhibitors of larval lipid processing in zebrafish, primary screen, whole organism, PED6 fluorescence, gall bladder and intestine (AID 686;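 active = a full or partial loss of lipid-probe fluorescence in the fish gall bladder, intestine or both, judged by eye; inactive = no fluorescence loss, or compound toxic to the fish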;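 also: larvae 5 to 7 days old with five fish per well; signal comes from phospholipase A2 cleavage of quenched PED6 carried via bile; overnight exposure to compound and PED6 before scoring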); conditions: Zebrafish larvae PED6 lipid processing, fluorescence scoring; screened at 20 µM (by protocol)
Summary of the method: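 Also added: quenched phospholipase substrate PED6, 100 nM final, ingested by larvae; System: zebrafish larvae, 5-7 d; Quantity: 5 larvae per well; Compound: 20 µM single dose; Schedule: overnight compound and PED6 incubation; Read-out: visual per-well fluorescence inhibition score; Measured by: By-eye fluorescence microscopy; Medium: E3.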

[9] = loss of swimming-algae plug formation – whole organism, Chlamydomonas reinhardtii, WT vs cilia-less mutant, absorbance, 96-well, primary screen (AID 463189;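 active = inhibition at or above 50% relative to wild type and mutant plate controls; inactive = inhibition below 50%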;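 also: 0% = wild type cc124 cells in DMSO and 100% = ciliumless bld1 mutant cells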); conditions: Chlamydomonas reinhardtii gravitaxis, OD600 absorbance, 2 days; at 10 µM; stronger effect = higher value
[10] = measured here: cell density z-score
[11] = measured here: nuclear c-Myc green intensity z-score
[12] = measured here: nuclear pErk red intensity z-score, stronger effect = higher value

Dual specificity protein phosphatase 6 (Homo sapiens), sequence (Q16828 whole entry, looked up): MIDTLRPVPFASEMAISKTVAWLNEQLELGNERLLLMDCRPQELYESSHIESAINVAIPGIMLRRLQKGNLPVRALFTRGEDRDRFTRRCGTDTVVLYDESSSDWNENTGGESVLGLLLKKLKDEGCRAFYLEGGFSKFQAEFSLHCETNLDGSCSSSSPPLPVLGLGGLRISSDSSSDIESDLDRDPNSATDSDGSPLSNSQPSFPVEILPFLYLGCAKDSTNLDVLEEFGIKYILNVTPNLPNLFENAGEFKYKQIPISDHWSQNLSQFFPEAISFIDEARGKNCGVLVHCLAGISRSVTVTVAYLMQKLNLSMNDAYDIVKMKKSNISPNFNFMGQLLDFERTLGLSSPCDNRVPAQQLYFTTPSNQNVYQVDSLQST
Muscarinic acetylcholine receptor M4 (Homo sapiens), sequence (P08173 whole entry, looked up): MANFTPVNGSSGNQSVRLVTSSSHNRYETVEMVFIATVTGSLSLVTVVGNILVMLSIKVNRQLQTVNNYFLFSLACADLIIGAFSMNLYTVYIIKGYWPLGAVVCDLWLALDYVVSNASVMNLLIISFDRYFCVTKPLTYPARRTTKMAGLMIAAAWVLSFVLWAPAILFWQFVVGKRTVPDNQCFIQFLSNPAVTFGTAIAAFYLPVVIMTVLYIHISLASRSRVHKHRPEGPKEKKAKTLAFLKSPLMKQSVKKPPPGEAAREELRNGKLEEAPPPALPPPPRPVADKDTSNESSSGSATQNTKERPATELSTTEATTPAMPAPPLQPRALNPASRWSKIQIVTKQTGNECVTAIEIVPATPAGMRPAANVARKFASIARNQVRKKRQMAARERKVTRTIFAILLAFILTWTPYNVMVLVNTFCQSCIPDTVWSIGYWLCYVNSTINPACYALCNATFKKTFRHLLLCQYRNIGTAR
Voltage-gated potassium channel subunit beta-2 (Rattus norvegicus), sequence (P62483 whole entry, looked up): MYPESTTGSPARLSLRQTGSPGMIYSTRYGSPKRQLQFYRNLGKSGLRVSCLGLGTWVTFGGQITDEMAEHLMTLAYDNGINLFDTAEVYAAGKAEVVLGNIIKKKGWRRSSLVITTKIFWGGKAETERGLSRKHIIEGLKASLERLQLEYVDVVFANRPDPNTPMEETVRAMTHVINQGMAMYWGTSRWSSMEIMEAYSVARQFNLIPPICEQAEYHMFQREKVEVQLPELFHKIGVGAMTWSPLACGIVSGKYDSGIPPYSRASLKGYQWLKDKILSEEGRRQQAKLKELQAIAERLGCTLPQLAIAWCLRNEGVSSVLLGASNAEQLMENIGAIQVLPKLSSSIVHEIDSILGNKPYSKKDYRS

| SMILES | cell count [1] | inhibition [1] | inhibition [2] | nuclei count [2] [%] | z-score [3, 10] | z-score [3, 11] | z-score [3, 12] | inhibition [4] | fluorescence slope [5] | NADPH fluorescence slope [6] | fluorescence slope [7] | outcome [8] | inhibition [9] |
| --- | --- | --- | --- | --- | --- | --- | --- | --- | --- | --- | --- | --- | --- |
| O=C1CC(NCc2ccncc2)C(=O)N1c1ccc(Cl)cc1 (centres undefined) | 479 | 2.2% (inactive) | -20.1% (inactive) | 150 | 0.96 | -0.274 | -0.794 | 2.71% (inactive) | -0.464 (inactive) | -3.3e-05 (inactive) | 0.00465 (inactive) | inactive | 25.9% (inactive) |
| C=CCN=C(NC#N)SCCc1ccccc1 | 587 | -16.1% (inactive) | 49.5% (inactive) | 161 | -0.943 | 1.91 | -0.167 | -5.62% (inactive) | -0.498 (inactive) | -6.6e-05 (inactive) | 0.00676 (inactive) | inactive | -0.302% (inactive) |
| CCCOC(=O)CSC1=C(C#N)C(c2ccc3c(c2)OCO3)CC(=O)N1 (centres undefined) | 674 | -6.1% (inactive) | -91.1% (inactive) | 161 | 0.796 | -0.679 | -1.26 | -7.86% (inactive) | -0.487 (inactive) | -6.2e-05 (inactive) | 0.00536 (inactive) | inactive | 6.85% (inactive) |
| CCCc1cc(=O)oc2c(CN3CCCC3)c(O)ccc12 | 571 | -10.8% (inactive) | -11.6% (inactive) | 118 | 0.0938 | -0.952 | -1.55 | 0.671% (inactive) | -0.0292 (inactive) | 1.1e-05 (inactive) | 0.0058 (inactive) | inactive | -1.86% (inactive) |
| COc1ccc(-n2ncc3c(Nc4cccc(C)c4)ncnc32)cc1 | 629 | -11.3% (inactive) | -122% (inactive) | 182 | 1.43 | 1.07 | -1.65 | 11.4% (inactive) | -0.319 (inactive) | -1.2e-05 (inactive) | 0.00486 (inactive) | inactive | 3.81% (inactive) |
| C/C(NC(=O)c1ccccc1F)=C1\C(=O)C[C@@H]2[C@H]1C2(C)C | 697 | -13.5% (inactive) | -170% (inactive) | 187 | -0.142 | 0.763 | -0.13 | -2.47% (inactive) | -0.483 (inactive) | -0.000131 (inactive) | 0.00606 (inactive) | inactive | 24.1% (inactive) |
| Cc1cc(=O)n2[nH]c(N3C(=O)CCC3=O)nc2n1 | 527 | -1.3% (inactive) | 47.3% (inactive) | 172 | -0.749 | -0.115 | 1.44 | -5.95% (inactive) | -0.397 (inactive) | -2.7e-05 (inactive) | 0.00594 (inactive) | inactive | 4.51% (inactive) |
| C=CCOc1ccc(C2/C(=C(\O)c3ccc(F)cc3)C(=O)C(=O)N2CCCN(C)C)cc1 (centres undefined) | 672 | -13.7% (inactive) | -142% (inactive) | 172 | 1.58 | 1.06 | -0.378 | 4.25% (inactive) | -0.451 (inactive) | -4.3e-05 (inactive) | 0.00492 (inactive) | inactive | 14.7% (inactive) |
| Cc1ccc(-c2nnc(-c3ccccc3)o2)cc1Br | 570 | -3.8% (inactive) | 33% (inactive) | 98.9 | -0.752 | 0.492 | -1.02 | 1.63% (inactive) | -0.564 (inactive) | 6e-06 (inactive) | 0.00616 (inactive) | inactive | 2.02% (inactive) |
| CCOC(=O)C1=Nc2ccccc2C1=[N+]=[N-] | 714 | -2.2% (inactive) | 6.6% (inactive) | 179 | -0.487 | 0.636 | 1.84 | -5.95% (inactive) | -0.477 (inactive) | -4.9e-05 (inactive) | 0.00733 (inactive) | inactive | 152% (active) |
| C=CC[N+](C)(C)CCCNC(=O)/C=N/O | 665 | -3.3% (inactive) | -22.3% (inactive) | 164 | 0.15 | -0.161 | -1.51 | -9.53% (inactive) | -0.482 (inactive) | -4.6e-05 (inactive) | 0.00537 (inactive) | inactive | -5.25% (inactive) |
| COc1ccc(OCC(O)CN2C(=O)NC(C)(C)C2=O)cc1 (centres undefined) | 617 | -6.4% (inactive) | 33.5% (inactive) | 155 | 0.439 | -0.253 | -0.891 | 9.42% (inactive) | -0.419 (inactive) | -3.6e-05 (inactive) | 0.0058 (inactive) | inactive | -2.72% (inactive) |
| CC1N(O)C(c2ccc(Cl)cc2Cl)N(O)C1(C)C (centres undefined) | 482 | 1.9% (inactive) | -3.5% (inactive) | 94.1 | -0.283 | -1.5 | 1.54 | 7.93% (inactive) | -0.347 (inactive) | 9.2e-07 (inactive) | 0.00632 (inactive) | inactive | 43.1% (inactive) |
